Screens from PubChem.
Compounds with a hit are over-represented: about 2.9% of the library has one in this group of screens.
hiPSC survival: enhancers of single-cell hiPSC survival, primary screen, ATPlite luminescence; 100% = ROCK inhibitor wells, 0% = DMSO; survival enhancement, % at 20 µM; 0.044% of 360,000 active; in the data active = survival enhancement above about 18%;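 also: cells exposed to compounds for 16 hours before the ATP read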
PG9 Ab binder: binders of HIV-1 gp120 antibody PG9, primary screen, biochemical, TR-FRET | HIV-1 gp120 / PG9 antibody interaction | TR-FRET gp120-PG9 antibody binding | inhibition, % at 6.7 µM | 0.43% of 360,000 active | AID 624416, 2012; in the data active = inhibition above about 8.5%
Rev-erbA mod: modulators of Rev-erb alpha DNA binding, primary screen, biochemical, FITC-DNA, fluorescence polarization, uHTS. Rev-erbα–FITC-DNA binding, 90 min. activity, % at 10 µM. 0.79% of 370,000 active;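 active = activity above about 14%, limit read from the data; passing the limit was not always enough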
Target sequence (P20393 whole entry, looked up): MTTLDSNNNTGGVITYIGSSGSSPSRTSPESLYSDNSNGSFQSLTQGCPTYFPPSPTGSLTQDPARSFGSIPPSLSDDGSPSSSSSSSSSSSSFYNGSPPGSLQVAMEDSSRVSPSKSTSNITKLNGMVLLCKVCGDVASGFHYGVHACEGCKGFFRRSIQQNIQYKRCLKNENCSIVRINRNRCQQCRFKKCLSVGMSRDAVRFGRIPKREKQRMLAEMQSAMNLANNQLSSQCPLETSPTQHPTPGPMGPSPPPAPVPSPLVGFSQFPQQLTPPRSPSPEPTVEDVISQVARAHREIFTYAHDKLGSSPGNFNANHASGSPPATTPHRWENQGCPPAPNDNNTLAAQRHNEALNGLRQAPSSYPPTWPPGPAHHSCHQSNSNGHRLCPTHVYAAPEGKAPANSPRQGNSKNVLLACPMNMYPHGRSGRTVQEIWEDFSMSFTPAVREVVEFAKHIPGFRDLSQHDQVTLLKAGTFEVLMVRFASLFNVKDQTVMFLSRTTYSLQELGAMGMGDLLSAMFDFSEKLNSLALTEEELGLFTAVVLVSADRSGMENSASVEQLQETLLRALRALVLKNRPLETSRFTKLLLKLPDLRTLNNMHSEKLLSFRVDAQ
TAG inh: inhibitors of triacylglycerol accumulation, primary screen, cell-based, uHTS, fluorescence, H9c2 | 0.66% of 230,000 active | inhibition, % at 12.5 µM | H9c2 cells, Nile Red lipid (TAG) fluorescence; cells loaded with 200 µM oleic acid | AID 651582, 2012;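 active = pattern-corrected inhibition of lipid staining of at least 50% with the nuclear-stain viability signal not falling by more than 50%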
T cruzi inh: inhibitors of intracellular T. cruzi growth, primary screen, luminescence, NIH3T3 host cells; T. cruzi beta-gal in NIH3T3, 90 h; inhibition, % (concentration not given with the values); 1.4% of 300,000 active;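 active = mean inhibition across valid replicates above about 55%, limit read from the data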;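 also: signal also drops with host cell toxicity which is not excluded here; higher percent means less beta-gal luminescence so fewer parasites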
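compound dosing = single 50 nL compound addition per well in DMSO | material = NIH/3T3 host cells with β-galactosidase reporter T. cruzi | input = 5,000 host fibroblasts per well | timing = ≥90 h infection period, 3 h prior cell attachment | read-out basis = percent inhibition of parasite-derived β-gal signal | detection = GalScreen β-gal luminescence, detergent lysis, 60 min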
MIN6 prolif: inducers of MIN6 beta-cell proliferation, primary screen, ATP luminescence, uHTS; AID 2380, 2010; 0.29% of 330,000 active; proliferation, % at 10 µM; MIN6 cells proliferation, ATPlite luminescence, 48 h; cells starved in 0.2% serum; 100% = growth in 10% serum;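 active = compounds whose signal lies at least 3.5 SD above the mean of all wells on their plate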
NR1D1 mod conf: modulators of Rev-erb alpha DNA binding, confirmation, biochemical, FITC-DNA, fluorescence polarization, single point; shares compounds with Rev-erbA mod; activation, % at 25 µM; 61% of 3,000 active; 90 min;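 active = activation at or above a set limit, or at least 3 SD above the negative control mean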
RORg counter: modulation of RORgamma DNA binding, dose response, counter-screen for Rev-erb alpha modulator project, biochemical, fluorescence polarization, FITC-DNA; shares compounds with Rev-erbA mod; purified RORgamma protein-FITC-DNA binding; IC50, µM; 8% of 910 active; AID 1259320, 2017;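 active = Compounds whose fitted half-maximal concentration for disrupting protein-DNA binding is below 10 micromolar; the record names Rev-erb in its text, so the target is in doubt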
Large screens that a line does not name were inactive (follow-up assays come after a bar, where shown).

CCOC(=O)c1c(NC(=O)c2ccc(S(=O)(=O)N3CCOCC3)cc2)sc2c1CCN(C)C2	none (no result: TAG inh, T cruzi inh)
CN(C)CCN1C(=O)C(O)=C(C(=O)c2cc3ccccc3o2)C1c1ccccn1 (stereo unspecified)	none (no result: hiPSC survival, PG9 Ab binder, Rev-erbA mod, TAG inh)
CCOc1ccc(NC(=O)CCSc2ccc3ccccc3n2)cc1	Rev-erbA mod 82 (no result: TAG inh) | NR1D1 mod conf 46 | RORg counter inactive
CC(NS(=O)(=O)c1cccc(Cl)c1)C(=O)Nc1ccc(-c2nc3ccccc3s2)cc1 (stereo unspecified)	Rev-erbA mod 29.8 | NR1D1 mod conf inactive
CCN(C(=O)c1ccc(C)c(Br)c1)c1ccccc1	none (no result: TAG inh)
Cc1ccc(S(=O)(=O)N2CCN(C(=O)CCC(=O)OCC(=O)Nc3cccc(C#N)c3)CC2)cc1	none
Cc1ccc(C)c(N2CCN(S(=O)(=O)c3ccc(-c4ccc(=O)[nH]n4)o3)CC2)c1	Rev-erbA mod 33 (no result: TAG inh) | NR1D1 mod conf inactive
Cc1nc(N2CCN(c3ccccn3)CC2)c2c(C)c(C(=O)N3CCN(c4ccc(F)cc4)CC3)sc2n1	Rev-erbA mod 20 (no result: TAG inh) | NR1D1 mod conf inactive
CCN(CC(=O)Nc1ccc(NC(C)=O)cc1)Cc1c(O)ccc2cc(Br)ccc12	none (no result: TAG inh)
Cc1sc(NC(=O)c2oc3ccccc3c2C)c(C#N)c1C	Rev-erbA mod 226 (no result: PG9 Ab binder, TAG inh) | NR1D1 mod conf 283
COc1cccc(NC(=O)CSc2nnc3ccc(-c4ccccn4)nn23)c1	Rev-erbA mod 35.3 | NR1D1 mod conf inactive
Cc1ccc(C(=O)CSc2ccccn2)cc1	none
CCCCNc1c(-c2ccc(SC3CCCCC3)cc2)nc2cnccn12	none (no result: T cruzi inh)
CN(C)c1ccc(C=Cc2nccc3ccccc23)cc1	Rev-erbA mod 302.6 (no result: TAG inh, T cruzi inh, MIN6 prolif) | NR1D1 mod conf 345.7 | RORg counter inactive
COc1ccccc1NS(=O)(=O)c1ccc(C(=O)NCC2(N(C)C)CCCCC2)cc1	none
CNC(=O)c1ccsc1NC(=O)c1sc2ccccc2c1Cl	Rev-erbA mod 96 | NR1D1 mod conf 72 | RORg counter inactive
CC1(Cc2ccccc2C#N)C(=O)Nc2ccc(-c3ccccc3)cc21 (stereo unspecified)	Rev-erbA mod 35.6 (no result: T cruzi inh, MIN6 prolif) | NR1D1 mod conf 51.0 | RORg counter inactive
O=C(CSc1nnc(-c2ccccc2NC(=O)c2ccccc2)o1)OC1CCCCC1	Rev-erbA mod 108.4 (no result: T cruzi inh) | NR1D1 mod conf inactive
Cc1ccc(S(=O)(=O)c2nnn3c2nc(Nc2cccc(C)c2)c2ccccc23)cc1	Rev-erbA mod 29 (no result: TAG inh) | NR1D1 mod conf inactive
CSc1nnc2c3cc(F)ccc3n(Cc3ccccc3)c2n1	Rev-erbA mod 59.3 (no result: TAG inh) | NR1D1 mod conf 47.3 | RORg counter inactive
COc1ccc(-c2ccc3sc4ccccc4c(=O)c3c2)cn1	Rev-erbA mod 58 | NR1D1 mod conf 61 | RORg counter inactive
COc1ccc(-c2cc(C(F)(F)F)c(C#N)c(SCC(=O)Nc3ccccc3C#N)n2)cc1	none (no result: hiPSC survival, PG9 Ab binder, Rev-erbA mod, TAG inh)
COC(=O)c1ccc(C2C(C(=O)c3cc4ccccc4o3)=C(O)C(=O)N2CCN2CCOCC2)cc1 (stereo unspecified)	none (no result: TAG inh)
CSc1nc(-c2ccccc2)nc(N)c1C(C)=O	none (no result: hiPSC survival, PG9 Ab binder, Rev-erbA mod, TAG inh)
CC(=O)Nc1cc(C(=O)OCC(=O)c2ccc(Cl)cc2Cl)ccc1C	none
Cc1cc(C)c(C#N)c(SCCS(=O)(=O)c2ccc(C(C)(C)C)cc2)n1	Rev-erbA mod 24 | NR1D1 mod conf inactive
O=C(Cc1ccc([N+](=O)[O-])cc1)Nc1cccc(C(F)(F)F)c1	none (no result: TAG inh)
COc1cc(NC(=O)c2csc(-c3ccncc3)n2)cc(C(=O)Nc2cccc(C(F)(F)F)c2)c1	none
CCOc1ccc(OCC(=O)N2CCN(S(=O)(=O)c3ccccc3)CC2)cc1	none (no result: T cruzi inh, MIN6 prolif)
